Activity data for three compounds are collected here from ChEMBL document CHEMBL4673384, “Studying Histone Deacetylase Inhibition and Apoptosis Induction of Psammaplin A Monomers with Modified Thiol Group” (ACS Med Chem Lett, 2021).

Active and inactive are the calls of the source. No cut-off for these calls is given here.

Assay [1] deals with HL-60. In words: Induction of apoptosis in human HL-60 cells assessed as early apoptotic cells at 8 uM incubated for 24 hrs by propidium iodide and annexin-V FITC staining based FACS analysis (reference value: 2.9 %). In kind it is functional. A general note: Flow cytometry measures light scatter and fluorescence of single cells or particles in a stream.
Assay [2] deals with HL-60. In words: Induction of apoptosis in human HL-60 cells assessed as late apoptotic cells at 1 uM incubated for 24 hrs by propidium iodide and annexin-V FITC staining based FACS analysis (reference value: 4.2 %). It is filed as functional.
Assay [3] has as its system HL-60. In words: Induction of apoptosis in human HL-60 cells assessed as late apoptotic cells at 0.5 uM incubated for 24 hrs by propidium iodide and annexin-V FITC staining based FACS analysis (reference value: 4.8 %). It is filed as functional.
Assay [4] concerns HL-60. In words: Induction of apoptosis in human HL-60 cells assessed as cleavage of caspase-8 at 0.5 to 2 uM after 24 hrs Western blot analysis. It is filed as functional, cell-based. The conditions noted are these: dose 0.5-2 µM. Summed up:
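HL-60 cells were treated for 24 h at the indicated concentrations, then analysed by Western blot. Blots were probed for cleavage of PARP and caspase-3, -8 and -9. Ac-H3, Ac-α-tubulin and β-actin were also detected, with β-actin as the loading reference.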

Regarding `O=C(NCCS)/C(Cc1ccc(O)c(Br)c1)=N/O`, in the assay on HL-60 [1], the Activity is listed as 3.3%.
Regarding `O=C(NCCSSCCNC(=O)/C(Cc1ccc(O)c(Br)c1)=N/O)/C(Cc1ccc(O)c(Br)c1)=N/O` [PSAMMAPLIN A], in the assay with HL-60 [2], the Activity was found to be 7.8%.
Take `O=C(CCNC(=O)/C(Cc1ccc(O)c(Br)c1)=N/O)NO`: in the assay on HL-60 [3], the Activity was found to be 5.9%. For the same compound, in the assay on HL-60 [4], the outcome was Active.
